According to ChEMBL document CHEMBL3621132, “Discovery of diazepane amide DORAs and 2-SORAs enabled by exploration of isosteric quinazoline replacements” (Bioorg Med Chem Lett, 2015):
Active and inactive are the calls of the source. No cut-off for these calls is given here.

Tests used:
[1] = target: Orexin receptor type 1 (Homo sapiens) (UniProt O43613); test: Binding affinity to human orexin 1 receptor expressed in CHO cells after 3 hrs by radioligand binding assay
[2] = Clearance in dog at 0.125 mg/kg, iv; assay type: ADME, organism-based, Canis lupus familiaris; settings: in vivo
In short: (§1)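 Intravenous PK in rat (2 mg/kg) and dog (0.125 or 0.5 mg/kg), vehicle 100% DMSO, n = 2. Clearance, Vdss and half-life were determined.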

Orexin receptor type 2 = target: T1, Orexin receptor type 2 (Homo sapiens, UniProt O43614); test: Antagonist activity at human orexin 2 receptor expressed in CHO cells assessed as inhibition of orexin-A-induced intracellular calcium level after 60 mins by FLIPR assay; assay type: functional, cell-based
T1 sequence (O43614 whole entry): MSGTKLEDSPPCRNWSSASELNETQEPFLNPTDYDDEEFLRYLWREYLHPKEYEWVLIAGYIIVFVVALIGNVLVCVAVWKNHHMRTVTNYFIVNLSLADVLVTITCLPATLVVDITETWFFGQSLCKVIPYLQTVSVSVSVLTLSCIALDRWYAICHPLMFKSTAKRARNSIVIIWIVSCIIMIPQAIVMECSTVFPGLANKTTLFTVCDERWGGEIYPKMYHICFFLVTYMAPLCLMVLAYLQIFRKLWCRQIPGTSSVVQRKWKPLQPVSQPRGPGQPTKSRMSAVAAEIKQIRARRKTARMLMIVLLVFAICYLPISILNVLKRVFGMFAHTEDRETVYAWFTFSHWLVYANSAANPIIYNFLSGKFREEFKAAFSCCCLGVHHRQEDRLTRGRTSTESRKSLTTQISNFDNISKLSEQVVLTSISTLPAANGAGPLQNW

[3] = target: Orexin receptor type 2 (Homo sapiens) (UniProt O43614); test: Antagonist activity at human orexin 2 receptor expressed in CHO cells assessed as inhibition of orexin-A-induced intracellular calcium level after 60 mins by FLIPR assay; settings: 1 h
Rattus norvegicus [4] = species: Rattus norvegicus; test: Ex vivo receptor occupancy at human OX2R expressed in transgenic rat at plasma concentration of 0.35 uM; assay type: functional
[5] = AUC in satellite rat sleep model at 30 mg/kg, po; assay type: ADME, organism-based; settings: in vivo
In short: (§2)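 Satellite rats from the sleep study were given 30 mg/kg orally as the free base in 20% Vitamin E TPGS in water (n = 3). Plasma AUC, Cmax and Tmax were measured over the sleep experiment.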

[6] = Cmax in satellite rat sleep model at 30 mg/kg, po; assay type: ADME, organism-based; set-up: dose 30 mg/kg, route oral; settings: in vivo
In short: as §2

[7] = Tmax in satellite rat sleep model at 30 mg/kg, po; assay type: ADME, organism-based; settings: in vivo
In short: as §2

Rattus norvegicus [8] = test: Anti-insomnia activity in rat sleep model assessed as increase in slow wave at 30 mg/kg, po up to 2 hrs; assay type: functional, organism-based
Rattus norvegicus [9] = test: Anti-insomnia activity in rat sleep model assessed as reduction of active wake at 30 mg/kg, po up to 2 hrs; assay type: functional, organism-based
Rattus norvegicus [10] = test: Anti-insomnia activity in rat sleep model assessed as increase in REM sleep at 30 mg/kg, po up to 2 hrs; assay type: functional, organism-based
[11] = Clearance in dog at 0.5 mg/kg, iv; assay type: ADME, organism-based, Canis lupus familiaris; settings: in vivo
In short: as §1

[12] = Cmax in rat at 10 mg/kg, po; assay type: ADME, organism-based; set-up: dose 10 mg/kg, route oral; settings: in vivo
In short: (§3)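 Rats were dosed orally at 10 mg/kg in 100% PEG200 (n = 2), as the free base or the hydrochloride salt. AUC, Tmax, Cmax and bioavailability (F) were derived from plasma levels.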

[13] = AUC in dog at 3 mg/kg, po; assay type: ADME, organism-based, Canis lupus familiaris; settings: in vivo
[14] = Clearance in rat at 2 mg/kg, iv; assay type: ADME, organism-based; settings: in vivo
In short: as §1

P-glycoprotein [15] = test: Permeability of the compound assessed as rat p-glycoprotein-mediated permeability ratio from basolateral to apical direction; assay type: ADME; settings: not told
[16] = Tmax in mouse at 300 mg/kg, po; assay type: ADME, organism-based; settings: in vivo
In short: (§4)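 Mice were dosed orally at 300 mg/kg as the free base in 20% Vitamin E TPGS in water, during the active phase of the sleep study. Cmax and Tmax were taken from plasma.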

[17] = Oral bioavailability in rat at 10 mg/kg; assay type: ADME, organism-based; settings: in vivo
In short: as §3

[18] = target: Orexin receptor type 2 (Homo sapiens) (UniProt O43614); test: Binding affinity to human orexin 2 receptor expressed in CHO cells after 3 hrs by radioligand binding assay
[19] = Tmax in dog at 3 mg/kg, po; assay type: ADME, organism-based, Canis lupus familiaris; settings: in vivo
In short: (§5)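 Oral dosing in dogs at 3 mg/kg as the free base in 20% Vitamin E TPGS in water (n = 2). AUC, Tmax, Cmax and oral bioavailability were determined from plasma.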

[20] = AUC in rat at 10 mg/kg, po; assay type: ADME, organism-based; settings: in vivo
[21] = Half life in dog at 0.5 mg/kg, iv; assay type: ADME, organism-based, Canis lupus familiaris; settings: in vivo
In short: as §1

[22] = Half life in rat at 2 mg/kg, iv; assay type: ADME, organism-based; settings: in vivo
In short: as §1

[23] = Oral bioavailability in dog at 3 mg/kg; assay type: ADME, organism-based, Canis lupus familiaris; settings: in vivo
In short: as §5

[24] = Tmax in rat at 10 mg/kg, po; assay type: ADME, organism-based; settings: in vivo
In short: as §3

[25] = Plasma protein binding in dog; assay type: ADME, cell-free, Canis lupus familiaris; settings: read-out: PPB (converted)
[26] = Plasma protein binding in human; assay type: ADME, cell-free; settings: read-out: PPB (converted)
[27] = Lipophilicity, log D of the compound by HPLC analysis; assay type: physicochemical
[28] = Volume of distribution at steady state in dog at 0.5 mg/kg, iv; assay type: ADME, organism-based, Canis lupus familiaris; settings: in vivo, read-out: Vdss
In short: as §1

P-glycoprotein [29] = test: Permeability of the compound assessed as human p-glycoprotein-mediated permeability ratio from basolateral to apical direction; assay type: ADME; settings: not told
[30] = Cmax in dog at 3 mg/kg, po; assay type: ADME, organism-based, Canis lupus familiaris; set-up: dose 3 mg/kg, route oral; settings: in vivo
In short: as §5

[31] = Volume of distribution at steady state in rat at 2 mg/kg, iv; assay type: ADME, organism-based; settings: in vivo, read-out: Vdss
In short: as §1

[32] = Cmax in mouse at 300 mg/kg, po; assay type: ADME, organism-based; set-up: dose 300 mg/kg, route oral; settings: in vivo
In short: as §4

[33] = Plasma protein binding in rat; assay type: ADME, cell-free; settings: read-out: PPB (converted)
[34] = Apparent permeability of the compound assessed […] by cell based assay; assay type: physicochemical
Liver microsome [35] = test: Bioactivation of compound in rat liver microsomes assessed as AUC of GSH-adduct formation at 10 uM after 60 mins by HRMS analysis relative to labetalol; settings: 1 h
Liver microsome [36] = test: Bioactivation of compound in human liver microsomes assessed as AUC of GSH-adduct formation at 10 uM after 60 mins by HRMS analysis relative to labetalol; settings: 1 h
Homo sapiens = species: Homo sapiens; test: Selectivity ratio of IC50 for human orexin 1 receptor Ile408-Val mutant to IC50 for human orexin 2 receptor
[37] = Volume of distribution at steady state in dog at 0.125 mg/kg, iv; assay type: ADME, organism-based, Canis lupus familiaris; settings: in vivo, read-out: Vdss
In short: as §1

Rattus norvegicus [38] = species: Rattus norvegicus; test: Ex vivo receptor occupancy at human OX2R expressed in transgenic rat at plasma concentration of 1 uM; assay type: functional
[39] = Half life in dog at 0.125 mg/kg, iv; assay type: ADME, organism-based, Canis lupus familiaris; settings: in vivo
In short: as §1

[40] = Oral bioavailability in satellite rat sleep model at 30 mg/kg; assay type: ADME, organism-based; settings: in vivo
In short: as §2

Cc1nc(N2CC[C@@H](C)N(C(=O)c3ccccc3-n3nccn3)CC2)ncc1C(F)(F)F
Ki [1]: 0.011 µM | clearance [2]: 0.3 L/h/kg | IC50 (Orexin receptor type 2): 0.019 µM | IC50 [3]: 0.019 µM

C[C@@H]1CCN(c2ncc3cc(F)ccc3n2)CCN1C(=O)c1ccccc1-n1nccn1
clearance [2]: 0.18 L/h/kg | Activity (Rattus norvegicus [4]): 90% | AUC [5]: 4.5 µM·h | Cmax [6]: 2 µM | Tmax [7]: 1.3 h | Activity (Rattus norvegicus [8]): Active | Activity (Rattus norvegicus [9]): Active | Activity (Rattus norvegicus [10]): Active

Cc1ncc(Cl)c(N2CC[C@@H](C)N(C(=O)c3ccccc3-n3nccn3)CC2)n1
clearance [11]: 0.9 L/h/kg | Cmax [12]: 0.9 µM | Ki [1]: 1.8 µM | AUC [13]: 1.8 µM·h | IC50 (Orexin receptor type 2): 0.048 µM | clearance [14]: 7.08 L/h/kg | efflux ratio (P-glycoprotein [15]): 1.5 | Tmax [16]: 1 h | bioavailability [17]: 35% | Ki [18]: 0.0036 µM | Tmax [19]: 0.4 h | AUC [20]: 1.2 µM·h | half-life [21]: 0.9 h | half-life [22]: 3.2 h | bioavailability [23]: 19% | Tmax [24]: 0.4 h | fraction unbound [25]: 0.05 | fraction unbound [26]: 0.05 | logD [27]: 2.8 | Vd [28]: 0.8 L/kg | efflux ratio (P-glycoprotein [29]): 0.7 | Cmax [30]: 1.3 µM | Vd [31]: 7 L/kg | Cmax [32]: 18 µM | fraction unbound [33]: 0.12 | Papp [34]: 340 nm/s

Cc1ccc(-n2nccn2)c(C(=O)N2CCN(c3nc4cc(Cl)ccc4o3)CC[C@H]2C)c1 [SUVOREXANT]
Activity (Liver microsome [35]): > 95% | Activity (Liver microsome [36]): > 95%

COc1ncc(C(F)(F)F)c(N2CC[C@@H](C)N(C(=O)c3ccccc3-n3nccn3)CC2)n1
IC50 (Orexin receptor type 2): 0.245 µM | Ratio IC50 (Homo sapiens): 7

C[C@@H]1CCN(c2nc(Cl)ncc2Cl)CCN1C(=O)c1ccccc1-n1nccn1
Ki [1]: 0.85 µM | IC50 (Orexin receptor type 2): 0.025 µM | Ki [18]: 0.0011 µM

Cc1ccc(-n2nccn2)c(C(=O)N2CCN(c3ncc(C(F)(F)F)c(C)n3)CC[C@H]2C)c1
Ki [1]: 0.0016 µM | clearance [2]: 0.6 L/h/kg | IC50 (Orexin receptor type 2): 0.085 µM | Ki [18]: 0.0005 µM

COc1nc(N2CC[C@@H](C)N(C(=O)c3cc(C)ccc3-n3nccn3)CC2)ncc1C(F)(F)F
Cmax [12]: 0.2 µM | Vd [37]: 0.4 L/kg | Activity (Rattus norvegicus [38]): 83% | Ki [1]: 0.0015 µM | AUC [13]: 9.9 µM·h | clearance [2]: 0.18 L/h/kg | IC50 (Orexin receptor type 2): 0.027 µM | clearance [14]: 2.22 L/h/kg | half-life [39]: 2.4 h | bioavailability [17]: 8% | Tmax [19]: 0.6 h | AUC [5]: 5.5 µM·h | Cmax [6]: 2.5 µM | AUC [20]: 0.6 µM·h | bioavailability [40]: 19% | half-life [22]: 1.1 h | bioavailability [23]: 23% | Tmax [7]: 0.8 h | Activity (Rattus norvegicus [8]): Active | Tmax [24]: 3 h | fraction unbound [25]: 0.005 | fraction unbound [26]: 0.04 | Activity (Rattus norvegicus [9]): Active | logD [27]: 3.4 | Activity (Rattus norvegicus [10]): Active | IC50 [3]: 0.027 µM | Cmax [30]: 2.3 µM | Vd [31]: 2.5 L/kg | fraction unbound [33]: 0.05 | Papp [34]: 280 nm/s

Cc1ccc(-n2nccn2)c(C(=O)N2CCN(c3ncc(C)c(Cl)n3)CC[C@H]2C)c1
Ki [1]: 0.0039 µM | clearance [2]: 0.48 L/h/kg | IC50 (Orexin receptor type 2): 0.028 µM | Ki [18]: 0.0004 µM | IC50 [3]: 0.028 µM
